In ChEMBL document CHEMBL1143971, “Synthesis, adenosine receptor binding and 3D-QSAR of 4-substituted 2-(2'-furyl)-1,2,4-triazolo[1,5-a]quinoxalines” (Bioorg Med Chem, 2008):

Assays:
Format in all cases: cell-based
[1] = molecular target: T1, Adenosine receptor A3 (Homo sapiens) (UniProt P0DMS8); assay: Displacement of [3]NECA from human adenosine A3 receptor expressed in HeLa cells at 1 uM
T1 sequence (whole entry): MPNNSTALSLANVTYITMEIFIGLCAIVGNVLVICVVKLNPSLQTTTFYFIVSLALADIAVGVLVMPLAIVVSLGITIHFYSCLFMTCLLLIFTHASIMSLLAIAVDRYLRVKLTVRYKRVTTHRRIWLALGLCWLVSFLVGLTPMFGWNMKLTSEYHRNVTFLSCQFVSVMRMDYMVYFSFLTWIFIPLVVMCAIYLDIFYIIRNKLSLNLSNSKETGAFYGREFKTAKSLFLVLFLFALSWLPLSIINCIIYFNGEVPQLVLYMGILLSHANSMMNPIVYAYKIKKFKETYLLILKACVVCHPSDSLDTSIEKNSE
How it was run: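 At 1 µM test compound, 90 µg membranes were incubated with 30 nM [3H]NECA for 180 min at 25 °C in Tris/EDTA/5 mM MgCl2/adenosine deaminase buffer, pH 7.4. Nonspecific binding with 100 µM (R)-PIA. Result given as % displacement of specific binding.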

Adenosine receptor A2b = molecular target: T2, Adenosine receptor A2b (Homo sapiens, UniProt P29275); assay: Displacement of [3]DPCPX from human adenosine A2B receptor expressed in HEK293 cells
T2 sequence (P29275 whole entry): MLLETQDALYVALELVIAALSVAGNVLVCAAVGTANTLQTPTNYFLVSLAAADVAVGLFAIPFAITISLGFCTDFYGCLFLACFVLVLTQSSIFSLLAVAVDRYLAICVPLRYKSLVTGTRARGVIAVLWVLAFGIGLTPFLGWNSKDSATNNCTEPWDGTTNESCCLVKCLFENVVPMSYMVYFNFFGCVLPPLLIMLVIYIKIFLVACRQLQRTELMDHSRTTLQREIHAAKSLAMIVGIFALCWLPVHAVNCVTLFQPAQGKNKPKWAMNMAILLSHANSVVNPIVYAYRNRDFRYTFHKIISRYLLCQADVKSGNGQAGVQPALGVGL
How it was run: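 Membranes (18 µg) incubated 30 min at 25 °C with 35 nM [3H]DPCPX in 50 mM Tris-HCl, 1 mM EDTA, 10 mM MgCl2, 0.1 mM benzamidine, 2 U/mL adenosine deaminase, pH 6.5, plus six concentrations (0.1 nM–1 µM). Nonspecific binding defined with 400 µM NECA. GF/B filtration, six washes with Tris pH 6.5. Ki via Cheng–Prusoff.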

Adenosine receptor A2a [2] = molecular target: T3, Adenosine receptor A2a (Homo sapiens, UniProt P29274); assay: Displacement of [3]ZM241385 from human adenosine A2A receptor expressed in HeLa cells
T3 sequence (P29274 whole entry): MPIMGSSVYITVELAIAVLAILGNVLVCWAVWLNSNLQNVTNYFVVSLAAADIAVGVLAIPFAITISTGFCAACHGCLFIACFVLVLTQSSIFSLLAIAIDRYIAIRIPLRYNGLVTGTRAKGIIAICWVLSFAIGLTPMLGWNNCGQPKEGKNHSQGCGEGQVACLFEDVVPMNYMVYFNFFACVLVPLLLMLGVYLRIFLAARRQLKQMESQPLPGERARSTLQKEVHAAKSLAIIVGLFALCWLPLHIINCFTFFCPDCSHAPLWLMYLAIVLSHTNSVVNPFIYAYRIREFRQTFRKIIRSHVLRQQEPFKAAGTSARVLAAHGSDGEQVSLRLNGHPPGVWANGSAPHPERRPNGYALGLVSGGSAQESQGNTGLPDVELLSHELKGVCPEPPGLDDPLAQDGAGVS
How it was run: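 10 µg membranes, 3 nM [3H]ZM241385, 30 min at 25 °C in 50 mM Tris-HCl, 1 mM EDTA, 10 mM MgCl2, 2 U/mL adenosine deaminase, pH 7.4. Six test concentrations (0.1 nM–1 µM). Nonspecific binding from 50 µM NECA. GF/C filtration, four ice-cold washes, scintillation counting. Ki via Cheng–Prusoff.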

Adenosine receptor A1 = molecular target: T4, Adenosine receptor A1 (Homo sapiens, UniProt P30542); assay: Displacement of [3]DPCPX from human adenosine A1 receptor expressed in CHO cells
T4 sequence (P30542 whole entry): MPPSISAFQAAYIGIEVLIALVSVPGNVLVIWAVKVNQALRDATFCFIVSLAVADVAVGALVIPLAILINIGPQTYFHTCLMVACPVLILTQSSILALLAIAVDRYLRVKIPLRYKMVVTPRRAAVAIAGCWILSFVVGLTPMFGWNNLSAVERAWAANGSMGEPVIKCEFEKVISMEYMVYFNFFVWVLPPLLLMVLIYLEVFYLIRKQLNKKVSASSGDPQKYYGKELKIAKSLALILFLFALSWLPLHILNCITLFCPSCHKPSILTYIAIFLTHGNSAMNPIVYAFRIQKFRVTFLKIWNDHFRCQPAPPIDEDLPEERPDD
How it was run: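 Membranes (15 µg) incubated 60 min at 25 °C with 2 nM [3H]DPCPX in 20 mM Hepes, 100 mM NaCl, 10 mM MgCl2, 2 U/mL adenosine deaminase, pH 7.4, plus 6 test concentrations (0.1 nM–1 µM). Nonspecific binding defined with 10 µM (R)-PIA. Filtration on GF/C, 4 ice-cold washes, scintillation counting. Ki from IC50 via Cheng–Prusoff.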

Adenosine receptor A3 = molecular target: T5, Adenosine receptor A3 (Homo sapiens, UniProt P0DMS8); assay: Displacement of [3]NECA from human adenosine A3 receptor expressed in HeLa cells
T5 sequence (P0DMS8 whole entry): T1 sequence (whole entry)
How it was run: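 90 µg membranes, 30 nM [3H]NECA, 180 min at 25 °C in 50 mM Tris-HCl, 1 mM EDTA, 5 mM MgCl2, 2 U/mL adenosine deaminase, pH 7.4. Test compound at six concentrations (0.1 nM–1 µM). Nonspecific binding with 100 µM (R)-PIA. GF/B filtration, six washes, scintillation counting. Ki = IC50/(1 + C/KD).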

Adenosine receptor A2a [3] = molecular target: T3, Adenosine receptor A2a; assay: Displacement of [3]ZM241385 from human adenosine A2A receptor expressed in HeLa cells at 1 uM
How it was run: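 At 1 µM test compound: 10 µg membranes, 3 nM [3H]ZM241385, 30 min at 25 °C in Tris/EDTA/MgCl2/adenosine deaminase buffer, pH 7.4. Nonspecific binding from 50 µM NECA. Output is % displacement of specific binding, based on total and nonspecific dpm.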

[4] = molecular target: T6, Adenosine receptor A1 (Homo sapiens) (UniProt P30542); assay: Displacement of [3]DPCPX from human adenosine A1 receptor expressed in CHO cells at 1 uM
T6 sequence (whole entry): T4 sequence (P30542 whole entry)
How it was run: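 Single-point competition at 1 µM test compound: 15 µg membranes, 2 nM [3H]DPCPX, 60 min at 25 °C, Hepes/NaCl/MgCl2/adenosine deaminase buffer pH 7.4. 10 µM (R)-PIA for nonspecific binding. % displacement = (total binding − dpm)×100/(total − nonspecific).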

[5] = molecular target: T7, Adenosine receptor A2b (Homo sapiens) (UniProt P29275); assay: Displacement of [3]DPCPX from human adenosine A2B receptor expressed in HEK293 cells at 1 uM
T7 sequence (whole entry): T2 sequence (P29275 whole entry)
How it was run: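 At 1 µM test compound: 18 µg membranes, 35 nM [3H]DPCPX, 30 min at 25 °C, Tris/EDTA/MgCl2/benzamidine/adenosine deaminase buffer pH 6.5. Nonspecific binding from 400 µM NECA. Value expressed as % displacement of specific binding, calculated from total, nonspecific and competed dpm.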

Compound	inhibition [1] [%]	Ki (Adenosine receptor A2b) [µM]	Ki (Adenosine receptor A2a [2]) [µM]	Ki (Adenosine receptor A1) [µM]	Ki (Adenosine receptor A3) [µM]	inhibition (Adenosine receptor A2a [3]) [%]	inhibition [4] [%]	inhibition [5] [%]
OCCN1CCN(c2nc3ccccc3n3nc(-c4ccco4)nc23)CC1	24					12	24.5	3
c1ccc(CCNc2nc3ccccc3n3nc(-c4ccco4)nc23)cc1			0.0513	0.0933	0.372			46
c1ccc(CNc2nc3ccccc3n3nc(-c4ccco4)nc23)cc1	32.6		0.302	0.102				24
c1coc(-c2nc3c(N4CCNCC4)nc4ccccc4n3n2)c1	26.7					7	12.3	4
COCCNc1nc2ccccc2n2nc(-c3ccco3)nc12			3.09	0.302	0.437			32
c1coc(COc2nc3ccccc3n3nc(-c4ccco4)nc23)c1					0.0661	8	55.1	3
NCC(O)CNc1nc2ccccc2n2nc(-c3ccco3)nc12 (centres undefined)	43			0.141		57		34
CCN(CC)c1nc2ccccc2n2nc(-c3ccco3)nc12	10.4	2.4	0.398	0.135				
O=C(Cc1ccccc1)Nc1nc2ccccc2n2nc(-c3ccco3)nc12		0.251	0.158	0.0631	0.1			
COCCCNc1nc2ccccc2n2nc(-c3ccco3)nc12	82	0.427	0.372	0.0741				
O=C(Nc1nc2ccccc2n2nc(-c3ccco3)nc12)c1ccco1		2.51	0.398	0.2	0.251			
c1ccc(COc2nc3ccccc3n3nc(-c4ccco4)nc23)cc1					1.55	38	13.8	3
CN(C)c1nc2ccccc2n2nc(-c3ccco3)nc12	50.7		0.309				31.1	17
c1coc(-c2nc3c(OCc4ccoc4)nc4ccccc4n3n2)c1		0.145	0.575	0.537	0.676			
CCOc1nc2ccccc2n2nc(-c3ccco3)nc12	69			3.72		38		34
COc1nc2ccccc2n2nc(-c3ccco3)nc12	57.4		0.398	0.331				28
CC(=O)Nc1nc2ccccc2n2nc(-c3ccco3)nc12		0.251	0.2	0.112	0.251			
COC(CNc1nc2ccccc2n2nc(-c3ccco3)nc12)OC	55.3			0.575		20		22

More lines, in order of falling Ki (Adenosine receptor A1), values ahead:

inhibition [1] [%]	Ki (Adenosine receptor A2b) [µM]	Ki (Adenosine receptor A2a [2]) [µM]	Ki (Adenosine receptor A1) [µM]	Ki (Adenosine receptor A3) [µM]	inhibition (Adenosine receptor A2a [3]) [%]	inhibition [4] [%]	inhibition [5] [%]	Compound
51.7		0.11	0.0589				46	OCCN(CCO)c1nc2ccccc2n2nc(-c3ccco3)nc12
52			0.0501		10		21	O=C(Nc1nc2ccccc2n2nc(-c3ccco3)nc12)c1cccs1
71.7		0.0646	0.0457				49	c1ccc(Nc2nc3ccccc3n3nc(-c4ccco4)nc23)cc1
57.3	1.74	0.49	0.0331					c1coc(CNc2nc3ccccc3n3nc(-c4ccco4)nc23)c1
	0.501	0.0631	0.0126	0.126				O=C(CCc1ccccc1)Nc1nc2ccccc2n2nc(-c3ccco3)nc12
	0.0132	0.0112	0.00562	0.331				Nc1nc2ccccc2n2nc(-c3ccco3)nc12
	0.0676	0.0479	0.00398	0.0229				CC(O)CNc1nc2ccccc2n2nc(-c3ccco3)nc12 (centres undefined)
	0.123	0.0631	0.00316	0.0302				OCCNc1nc2ccccc2n2nc(-c3ccco3)nc12
